Assay results: ChEMBL document CHEMBL2203202, “Angucyclines from an insect-derived actinobacterium Amycolatopsis sp. HCa1 and their cytotoxic activity” (Bioorg Med Chem Lett, 2012)
Where a name gives a salt, the structure may show the parent alone. The source made the active and inactive calls. The rule behind the calls is not given here.

What was measured:
Type in all cases: functional, cell-based
HepG2 [1] = assay: Cytotoxicity against human HepG2 cells after 48 hrs by MTT assay; conditions: HepG2, 48 h
How it was run: (§1)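 Cell lines obtained from a provincial disease-control centre. Compounds (HPLC-DAD purity over 95%) dissolved in DMSO and tested against the cells. Viability read by MTT colorimetric assay and expressed as IC50. Doxorubicin HCl served as positive control and compound-free medium as negative control. Each test was run three times.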

A-375 [2] = assay: Cytotoxicity against human A375 cells after 48 hrs by MTT assay; conditions: A-375, 48 h; how it was run: as §1
[3] = Cytotoxicity against human GHOST-R5X4 cells after 48 hrs by MTT assay; conditions: GHOST-R5X4, 48 h; how it was run: as §1
BGC-823 [4] = assay: Cytotoxicity against human BGC823 cells after 48 hrs by MTT assay; conditions: BGC-823, 48 h; how it was run: as §1
KB [5] = assay: Cytotoxicity against human KB cells up to 100 uM after 48 hrs by MTT assay; how it was run: as §1
A-375 [6] = assay: Cytotoxicity against human A375 cells up to 100 uM after 48 hrs by MTT assay; how it was run: as §1
GHOST-R5X4 = assay: Cytotoxicity against human GHOST-R5X4 cells up to 100 uM after 48 hrs by MTT assay; how it was run: as §1
HepG2 [7] = assay: Cytotoxicity against human HepG2 cells up to 100 uM after 48 hrs by MTT assay; how it was run: as §1
BGC-823 [8] = assay: Cytotoxicity against human BGC823 cells up to 100 uM after 48 hrs by MTT assay; how it was run: as §1
KB [9] = assay: Cytotoxicity against human KB cells after 48 hrs by MTT assay; how it was run: as §1

SMILES | IC50 (HepG2 [1]) [µM] | IC50 (A-375 [2]) [µM] | IC50 [3] [µM] | IC50 (BGC-823 [4]) [µM] | Activity (KB [5]) | Activity (A-375 [6]) | Activity (GHOST-R5X4) | Activity (HepG2 [7]) | Activity (BGC-823 [8]) | IC50 (KB [9]) [µM]
C[C@H]1O[C@H](O[C@]23C(=O)C[C@](C)(O)C[C@@]2(O)C=CC2=C3C(=O)c3cccc(O)c3C2=O)CC[C@H]1O [SAKYOMICIN C] | 17.4 | 17.5 | 14 | 11 | inactive |  |  |  |  | 
COC(=O)C(O)C(C)(O)Cc1ccc2c(c1O)C(=O)c1cccc(O)c1C2=O (centres undefined) |  |  |  |  | inactive | inactive |  |  |  | 
C[C@H]1O[C@H](O[C@]23C(=O)[C@@H](O)[C@](C)(O)C[C@@]2(O)C=CC2=C3C(=O)c3cccc(O)c3C2=O)CC[C@H]1O [SAKYOMICIN A] | 34.9 |  |  | 15.1 | inactive | inactive | inactive |  |  | 
COc1cccc2c1C(=O)c1ccc3cc(C)cc(O)c3c1C2=O |  |  | 89 |  | inactive | inactive |  | inactive | inactive | 
C[C@@]1(O)Cc2ccc3c(c2C(=O)[C@@H]1O)C(=O)c1cccc(O)c1C3=O |  |  | 37.6 |  | inactive | inactive |  | inactive | inactive | 
Cc1cc(O[C@@H]2O[C@@H](C)[C@H](O)[C@@H](O)[C@H]2O)c2c3c(c(O)cc2c1)C(=O)c1c(O)cccc1C3=O |  |  |  |  | inactive | inactive |  |  |  | 
COc1cccc2c1C(=O)c1c(O)c3c(c(O)c1C2=O)C[C@@](O)(C(=O)CO)C[C@@H]3O[C@H]1C[C@H](N)[C@H](O)[C@H](C)O1 [DOXORUBICIN HYDROCHLORIDE] | 1.11 | 0.73 | 5.73 | 0.01 |  |  |  |  |  | 0.01
C[C@]1(O)CC(=O)c2c(ccc3c2C(=O)c2cccc(O)c2C3=O)C1 [TETRANGOMYCIN] |  |  | 17.7 | 36.1 |  | inactive |  | inactive |  | 23.7
